Converted amounts (≈) assume the structure as drawn.
Tests used:
[1] = test system: Bacillus subtilis; experiment: Antibacterial activity against Bacillus subtilis NCIM 2063 after 18 hrs by disc diffusion method; type: functional
Summary of the method: (§1)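 Modified Kirby-Bauer disc diffusion. Plates inoculated with spore suspension (about 6 × 10⁴ spores mL^-1). Sterile 6 mm paper discs carried test samples at 10 mg mL^-1; ciprofloxacin disc as reference, DMF disc as negative control. Plates held 18 h at 37 °C. Inhibition zone diameters (mm) averaged over triplicate sets.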

[2] = test system: Staphylococcus aureus; experiment: Antibacterial activity against Staphylococcus aureus NCIM 2079 after 18 hrs by disc diffusion method; type: functional; summary of the method: as §1
[3] = test system: Pseudomonas aeruginosa; experiment: Antibacterial activity against Pseudomonas aeruginosa NCIM 2034 after 18 hrs by disc diffusion method; type: functional; summary of the method: as §1
[4] = test system: Escherichia coli; experiment: Antibacterial activity against Escherichia coli NCIM 2065 after 18 hrs by disc diffusion method; type: functional; summary of the method: as §1
[5] = test system: Candida albicans; experiment: Antifungal activity against Candida albicans MUCC 29 after 48 hrs by disc diffusion method; type: functional
Summary of the method: (§2)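 Agar well diffusion on plates inoculated with spore suspension in normal saline from cultures on Sabouraud's broth. Wells punched and loaded with test samples or griseofulvin at 10 mg mL^-1, with DMSO as negative control. Incubated 48 h at 37 °C.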

[6] = test system: Microsporum audouinii; experiment: Antifungal activity against Microsporum audouinii MUCC 545 after 48 hrs by disc diffusion method; type: functional; summary of the method: as §2
[7] = test system: Trichophyton benhamiae; experiment: Antifungal activity against Trichophyton mentagrophytes MUCC 665 after 48 hrs by disc diffusion method; type: functional, Arthroderma benhamiae; summary of the method: as §2
[8] = test system: Aspergillus niger; experiment: Antifungal activity against Aspergillus niger MUCC 177 after 48 hrs by disc diffusion method; type: functional; summary of the method: as §2
[9] = test system: Bacillus subtilis; experiment: Antibacterial activity against Bacillus subtilis NCIM 2063 after 18 hrs by tube dilution method; type: functional; details: NCIM 2063, 18 h
Summary of the method: (§3)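 Tube dilution MIC. Stock diluted in sterile broth to seven concentrations from 200 to 3.1 […]. Each tube inoculated with one loopful of test bacterium and incubated 18 h at 37 °C. MIC read from presence or absence of growth.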

[10] = test system: Staphylococcus aureus; experiment: Antibacterial activity against Staphylococcus aureus NCIM 2079 after 18 hrs by tube dilution method; type: functional; details: NCIM 2079, 18 h; summary of the method: as §3
[11] = test system: Pseudomonas aeruginosa; experiment: Antibacterial activity against Pseudomonas aeruginosa NCIM 2034 after 18 hrs by tube dilution method; type: functional; details: NCIM 2034, 18 h; summary of the method: as §3
[12] = test system: Escherichia coli; experiment: Antibacterial activity against Escherichia coli NCIM 2065 after 18 hrs by tube dilution method; type: functional; details: NCIM 2065, 18 h
[13] = test system: Candida albicans; experiment: Antifungal activity against Candida albicans MUCC 29 after 48 hrs by tube dilution method; type: functional
Summary of the method: (§4)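 Tube dilution MIC as for bacteria (seven concentrations, 200–3.1 […]), with DMSO in place of DMF. Tubes inoculated with fungal culture and incubated 48 h at 37 °C. MIC read from presence or absence of growth.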

[14] = test system: Microsporum audouinii; experiment: Antifungal activity against Microsporum audouinii MUCC 545 after 48 hrs by tube dilution method; type: functional; summary of the method: as §4
[15] = test system: Trichophyton benhamiae; experiment: Antifungal activity against Trichophyton mentagrophytes MUCC 665 after 48 hrs by tube dilution method; type: functional, Arthroderma benhamiae; summary of the method: as §4
[16] = test system: Eudrilus; experiment: Anthelmintic activity against Eudrilus sp. assessed as mean paralyzing time; type: functional
Summary of the method: (§5)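 Earthworms exposed to test suspensions at 2 mg mL^-1 (0.2% w/v), made by triturating compound with Tween 80 (0.5%) and distilled water, then mechanically stirred 30 min. Mebendazole suspension prepared alike as reference. Paralysis and death times recorded; death confirmed by no movement in 50 °C water. Means from triplicate sets.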

[17] = test system: Eudrilus; experiment: Anthelmintic activity against Eudrilus sp. assessed as mean death time; type: functional
Summary of the method: (§6)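 Earthworms exposed to test suspensions at 2 mg mL−1, prepared by triturating compound with Tween 80 (0.5%) and distilled water, stirring 30 min, then diluting to 0.2% w/v. Mebendazole suspension was made the same way. Death was confirmed by moving worms into 50 °C warm water and looking for movement. Mean death time (min) taken from triplicate sets.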

[18] = Growth inhibition of DLA cells at 500 ug/mL after 3 hrs; type: functional; details: Mus musculus
Summary of the method: (§7)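 DLA and EAC cells passaged intraperitoneally in albino mice, harvested after 15–20 days and adjusted to 1 × 10⁶ cells/mL. Dilutions in Dulbecco's medium (500–31.25, some down to 3.91 µg/mL; 5-FU reference) mixed 1:1 with cells and held 3 h at 37 °C. Trypan blue exclusion gave % growth inhibition; CTC50 by graphical extrapolation.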

[19] = Growth inhibition of DLA cells at 250 ug/mL after 3 hrs; type: functional; details: Mus musculus; summary of the method: as §7
[20] = Growth inhibition of DLA cells at 125 ug/mL after 3 hrs; type: functional; details: Mus musculus; summary of the method: as §7
[21] = Growth inhibition of DLA cells at 62.5 ug/mL after 3 hrs; type: functional; details: Mus musculus; summary of the method: as §7
[22] = Growth inhibition of DLA cells at 31.25 ug/mL after 3 hrs; type: functional; details: Mus musculus; summary of the method: as §7
[23] = Growth inhibition of DLA cells after 3 hrs; type: functional; details: Mus musculus; summary of the method: as §7
[24] = Growth inhibition of EAC cells at 500 ug/mL after 3 hrs; type: functional; details: Mus musculus, Ehrlich; summary of the method: as §7
[25] = Growth inhibition of EAC cells at 250 ug/mL after 3 hrs; type: functional; details: Mus musculus, Ehrlich; summary of the method: as §7
[26] = Growth inhibition of EAC cells at 125 ug/mL after 3 hrs; type: functional; details: Mus musculus, Ehrlich; summary of the method: as §7
[27] = Growth inhibition of EAC cells at 62.5 ug/mL after 3 hrs; type: functional; details: Mus musculus, Ehrlich; summary of the method: as §7
[28] = Growth inhibition of EAC cells at 31.25 ug/mL after 3 hrs; type: functional; details: Mus musculus, Ehrlich; summary of the method: as §7
[29] = Growth inhibition of EAC cells after 3 hrs; type: functional; details: Mus musculus, Ehrlich; summary of the method: as §7
[30] = Anthelmintic activity against Megascoplex konkanensis ICARBC 211 assessed as mean paralyzing time; type: functional; summary of the method: as §5
[31] = Anthelmintic activity against Megascoplex konkanensis ICARBC 211 assessed as mean death time; type: functional; summary of the method: as §5
[32] = test system: Pontoscolex corethrurus; experiment: Anthelmintic activity against Pontoscolex corethrurus ICARBC 408 assessed as mean paralyzing time; type: functional; summary of the method: as §5
[33] = test system: Pontoscolex corethrurus; experiment: Anthelmintic activity against Pontoscolex corethrurus ICARBC 408 assessed as mean death time; type: functional; summary of the method: as §6

| Compound | inhibition zone (IZ) [1] [mm] | inhibition zone (IZ) [2] [mm] | inhibition zone (IZ) [3] [mm] | inhibition zone (IZ) [4] [mm] | inhibition zone (IZ) [5] [mm] | inhibition zone (IZ) [6] [mm] | inhibition zone (IZ) [7] [mm] | inhibition zone (IZ) [8] [mm] | MIC [9] [µg/mL] | MIC [10] [µg/mL] | MIC [11] [µg/mL] | MIC [12] [µg/mL] | MIC [13] [µg/mL] | MIC [14] [µg/mL] | MIC [15] [µg/mL] | Time [16] [min] | Time [17] [min] | inhibition at 500 µg/mL [18] [%] | inhibition at 250 µg/mL [19] [%] | inhibition at 125 µg/mL [20] [%] | further results |
| --- | --- | --- | --- | --- | --- | --- | --- | --- | --- | --- | --- | --- | --- | --- | --- | --- | --- | --- | --- | --- | --- |
| COC(=O)[C@H](Cc1cnc[nH]1)NC(=O)[C@H](Cc1cnc[nH]1)NC(=O)c1cc(-c2nc3cc(C)c(C)cc3[nH]2)ccc1O | 13 | 11 | 21 | 17 | 20 | 11 | 15 | 17 | 6 (≈ 10.5 µM) | 12.5 (≈ 21.9 µM) | 6 (≈ 10.5 µM) | 12.5 (≈ 21.9 µM) | 6 (≈ 10.5 µM) | 6 (≈ 10.5 µM) | 6 (≈ 10.5 µM) | 10.38 | 21.78 | 36.8 | 31.6 | 21 | inhibition at 62.5 µg/mL [21]: 15.8%; inhibition at 31.25 µg/mL [22]: 7.89%; CC50 [23]: > 877 µM; inhibition at 500 µg/mL [24]: 21.4%; inhibition at 250 µg/mL [25]: 14.3%; inhibition at 125 µg/mL [26]: 7.14%; inhibition at 62.5 µg/mL [27]: 7.14%; inhibition at 31.25 µg/mL [28]: 3.57%; CC50 [29]: > 877 µM; TIME [30]: 0.175 h; TIME [31]: 0.305 h; Time [32]: 12.22 min; Time [33]: 23.75 min |
| Cc1cc2nc(-c3c(I)cc(C(=O)N[C@@H](Cc4cnc[nH]4)C(=O)N4CCC[C@H]4C(=O)O)cc3I)[nH]c2cc1C | 16 | 13 | 27 | 18 | 25 | 10 | 13 | 14 | 6 (≈ 7.98 µM) | 12.5 (≈ 16.6 µM) | 6 (≈ 7.98 µM) | 12.5 (≈ 16.6 µM) | 6 (≈ 7.98 µM) | 25 (≈ 33.2 µM) | 6 (≈ 7.98 µM) | 13.37 | 23.86 | 52.6 | 42.1 | 34.2 | inhibition at 62.5 µg/mL [21]: 28.9%; inhibition at 31.25 µg/mL [22]: 13.2%; CC50 [23]: 583 µM; inhibition at 500 µg/mL [24]: 35.7%; inhibition at 250 µg/mL [25]: 28.6%; inhibition at 125 µg/mL [26]: 10.7%; inhibition at 62.5 µg/mL [27]: 10.7%; inhibition at 31.25 µg/mL [28]: 7.14%; CC50 [29]: > 665 µM; TIME [30]: 0.228 h; TIME [31]: 0.373 h; Time [32]: 17.38 min; Time [33]: 29.33 min |
| C[C@H](NC(=O)[C@@H]1CCCN1C(=O)c1cc(-c2nc3ccc([N+](=O)[O-])cc3[nH]2)ccc1O)C(=O)O | 13 | 9 | 28 | 18 | 22 | 12 | 17 | 16 | 12.5 (≈ 26.7 µM) | 25 (≈ 53.5 µM) | 6 (≈ 12.8 µM) | 12.5 (≈ 26.7 µM) | 6 (≈ 12.8 µM) | 6 (≈ 12.8 µM) | 6 (≈ 12.8 µM) | 27.12 | 35.69 | 34.2 | 26.3 | 21 | inhibition at 62.5 µg/mL [21]: 18.4%; inhibition at 31.25 µg/mL [22]: 7.89%; CC50 [23]: > 1070 µM; inhibition at 500 µg/mL [24]: 25%; inhibition at 250 µg/mL [25]: 17.9%; inhibition at 125 µg/mL [26]: 14.3%; inhibition at 62.5 µg/mL [27]: 7.14%; inhibition at 31.25 µg/mL [28]: 7.14%; CC50 [29]: > 1070 µM; TIME [30]: 0.436 h; TIME [31]: 0.585 h; Time [32]: 31.9 min; Time [33]: 43.55 min |
| CC(C)[C@H](NC(=O)c1cc(-c2nc3ccc([N+](=O)[O-])cc3[nH]2)ccc1O)C(=O)N[C@@H](Cc1ccccc1)C(=O)N[C@@H](Cc1cnc[nH]1)C(=O)O | 13 | 11 | 24 | 16 | 19 | 12 | 13 | 19 | 6 (≈ 8.79 µM) | 12.5 (≈ 18.3 µM) | 12.5 (≈ 18.3 µM) | 12.5 (≈ 18.3 µM) | 6 (≈ 8.79 µM) | 12.5 (≈ 18.3 µM) | 6 (≈ 8.79 µM) | 11.55 | 21.72 | 42.1 | 28.9 | 26.3 | inhibition at 62.5 µg/mL [21]: 21%; inhibition at 31.25 µg/mL [22]: 10.5%; CC50 [23]: > 718 µM; inhibition at 500 µg/mL [24]: 10.7%; inhibition at 250 µg/mL [25]: 7.14%; inhibition at 125 µg/mL [26]: 7.14%; inhibition at 62.5 µg/mL [27]: 3.57%; inhibition at 31.25 µg/mL [28]: 3.57%; CC50 [29]: > 718 µM; TIME [30]: 0.174 h; TIME [31]: 0.326 h; Time [32]: 11.87 min; Time [33]: 22.79 min |
